The results in this text go back to ChEMBL document CHEMBL1129555, “Arylacetamide-derived fluorescent probes: synthesis, biological evaluation, and direct fluorescent labeling of kappa opioid receptors in mouse microglial cells” (J Med Chem, 1996).

The target in assay [1] is T1, Kappa-type opioid receptor (Cavia porcellus, UniProt P41144). As to the kind of experiment: Inhibitory activity against Opioid receptor kappa 1 in electrically stimulated guinea pig longitudinal ileal muscle (GPI) preparation. The procedure, abridged:
(§1)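 Electrically stimulated guinea pig longitudinal ileal muscle or mouse vas deferens preparations, run per earlier work. The read-out is inhibition of twitch, given as IC50 (nM), arithmetic mean ± SEM of at least three experiments.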

For assay [2], the species on record is Cavia porcellus. Put plainly: Percent recovery after treatment with 500 nM of NTX and removal of NTX by 40 washes with buffer using smooth guinea pig ileal muscle. It counts as functional. The settings on record: Muscle tissue. A digest of the protocol:
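Agonist-treated guinea pig ileum was incubated with 500 nM naltrexone for 10 min. NTX was then removed by 40 washes with buffer, and recovery of electrically evoked twitch height was recorded as percent. n = 1.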

In assay [3] the target is T1, Kappa-type opioid receptor. Put plainly: Binding affinity towards Opioid receptor kappa 1 in guinea pig brain. The procedure, abridged: (§2)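 Competition binding against radioligands in guinea pig brain membranes, modified from a published method. κ: 1 nM [³H]U69,593; µ: 2 nM [³H]DAMGO; δ1: 5 nM [³H]DPDPE; δ2: 2 nM [³H]DSLET. Ki values are geometric means of three experiments.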

For a further assay, the species on record is Mus musculus. As to the kind of experiment: Percent recovery of twitch height after 30-40 washes with buffer using mouse vas deferens preparation. It counts as functional. The procedure, abridged: (§3)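 After agonist treatment, the electrically stimulated guinea pig ileum or mouse vas deferens was washed 30-40 times with buffer alone. Percent recovery of twitch height was recorded, n = 1.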

Another assay addresses Mu-type opioid receptor (Cavia porcellus, UniProt P97266). As to the kind of experiment: Binding affinity towards Opioid receptor mu 1 in guinea pig brain. A digest of the protocol: as §2
In assay [4] the target is Kappa-type opioid receptor (Mus musculus, UniProt P33534). Put plainly: Inhibitory activity against Opioid receptor kappa 1 in electrically stimulated mouse vas deferens (MVD) preparation. A digest of the protocol: as §1
Assay [5] is filed under the species Cavia porcellus. As to the kind of experiment: Percent recovery of twitch height after 30-40 washes with buffer using smooth guinea pig ileal muscle. It counts as functional. The settings on record: Muscle tissue. A digest of the protocol:
as §3

T1 sequence (P41144 whole entry): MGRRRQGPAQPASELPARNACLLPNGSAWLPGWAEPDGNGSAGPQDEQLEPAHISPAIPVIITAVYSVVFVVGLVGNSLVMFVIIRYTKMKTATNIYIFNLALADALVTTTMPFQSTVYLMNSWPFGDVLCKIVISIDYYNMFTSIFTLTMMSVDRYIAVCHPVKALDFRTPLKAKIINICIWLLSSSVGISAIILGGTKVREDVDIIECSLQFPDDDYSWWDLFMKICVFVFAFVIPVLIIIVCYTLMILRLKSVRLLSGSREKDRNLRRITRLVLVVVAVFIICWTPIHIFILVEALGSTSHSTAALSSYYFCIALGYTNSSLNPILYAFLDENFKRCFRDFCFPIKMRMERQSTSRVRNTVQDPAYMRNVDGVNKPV
Kappa-type opioid receptor (Mus musculus, UniProt P33534), sequence (P33534 whole entry): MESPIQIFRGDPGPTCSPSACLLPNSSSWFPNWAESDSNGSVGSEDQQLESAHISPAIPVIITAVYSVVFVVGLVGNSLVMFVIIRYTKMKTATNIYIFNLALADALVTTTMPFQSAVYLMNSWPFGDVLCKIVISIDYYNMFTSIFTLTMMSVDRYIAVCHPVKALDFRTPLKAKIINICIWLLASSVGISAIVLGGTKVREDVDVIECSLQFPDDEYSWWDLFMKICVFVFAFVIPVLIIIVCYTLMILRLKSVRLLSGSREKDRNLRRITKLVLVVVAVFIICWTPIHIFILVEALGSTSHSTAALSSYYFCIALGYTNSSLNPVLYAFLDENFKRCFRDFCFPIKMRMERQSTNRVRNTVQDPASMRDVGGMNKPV
Mu-type opioid receptor, sequence (P97266 whole entry): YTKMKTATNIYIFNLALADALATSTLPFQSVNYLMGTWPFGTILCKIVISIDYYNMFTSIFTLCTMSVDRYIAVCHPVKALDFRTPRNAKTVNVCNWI

For `CN(C(=O)Cc1ccc(Cl)c(Cl)c1)[C@H](CN1CCCC1)c1cccc(NC(=O)CNC(=O)CNC(=O)CNC(=O)C/N=C(S)/N=C2\C=CC(=C3c4ccc(O)cc4Oc4cc(O)ccc43)C(C(=O)O)=C2)c1`, the IC50 in assay [1] was found to be 0.15 nM; in assay [4], 6.5 nM. Further, the Recovery in the assay filed under Cavia porcellus [2] was determined as 131%; in the assay listed under Mus musculus it was 100%; in the assay listed under Cavia porcellus [5], 44%. The Ki is 0.91 nM in assay [3] and 631 nM on Mu-type opioid receptor.
As for `CN(C(=O)Cc1ccc(Cl)c(Cl)c1)C(CN1CCCC1)c1ccc(NC(=O)CNC(=O)CNC(=O)CNC(=O)C/N=C(S)\N=C2/C=CC(=C3c4ccc(O)cc4Oc4cc(O)ccc43)C(C(=O)O)=C2)cc1` (centres undefined), the 50% inhibitory concentration (IC50) stood at 166 nM in assay [1] and 421 nM in assay [4].
Turning to `CN(C(=O)Cc1ccc(Cl)c(Cl)c1)[C@H](CN1CCCC1)c1cccc(N/C(S)=N/c2ccc(-c3c4ccc(=O)cc-4oc4cc(O)ccc34)c(C(=O)O)c2)c1`, the Recovery in the assay filed under Cavia porcellus [2] turned out to be 61%; in the assay listed under Mus musculus, 100%; in the assay listed under Cavia porcellus [5], 21%.
Take `CN(C(=O)Cc1ccc(Cl)c(Cl)c1)[C@H](CN1CCCC1)c1cccc(NC(=O)CNC(=O)C/N=C(S)/N=C2\C=CC(=C3c4ccc(O)cc4Oc4cc(O)ccc43)C(C(=O)O)=C2)c1`: the IC50 in assay [1] stood at 1.2 nM; in assay [4] it was 1.5 nM. Besides, the Recovery in the assay filed under Cavia porcellus [2] was 37%; in the assay filed under Mus musculus, 100%; in the assay filed under Cavia porcellus [5], 34%.
On to `CN(C(=O)Cc1ccc(Cl)c(Cl)c1)C(CN1CCCC1)c1ccc(N/C(S)=N/c2ccc(-c3c4ccc(=O)cc-4oc4cc(O)ccc34)c(C(=O)O)c2)cc1` (centres undefined), for which the IC50 in assay [1] is 5.2 nM; in assay [4] it was 12.6 nM.
The corresponding values for `CN(C(=O)Cc1ccc(Cl)c(Cl)c1)C(CN1CCCC1)c1ccc(NC(=O)C/N=C(S)/N=C2\C=CC(=C3c4ccc(O)cc4Oc4cc(O)ccc43)C(C(=O)O)=C2)cc1` (centres undefined) are 62 nM and 102 nM.
The corresponding values for `CN(C(=O)Cc1ccc(Cl)c(Cl)c1)C(CN1CCCC1)c1ccc(NC(=O)CNC(=O)C/N=C(S)\N=C2/C=CC(=C3c4ccc(O)cc4Oc4cc(O)ccc43)C(C(=O)O)=C2)cc1` (centres undefined) are 48 nM and 170 nM.
The corresponding values for `CN(C(=O)Cc1ccc(Cl)c(Cl)c1)[C@H](CN1CCCC1)c1cccc(NC(=S)Nc2ccc(-c3c4ccc(=O)cc-4oc4cc(O)ccc34)c(C(=O)O)c2)c1` are 0.37 nM and 1.2 nM.
In the case of `CN(C(=O)Cc1ccc(Cl)c(Cl)c1)[C@H](CN1CCCC1)c1ccccc1`, the Recovery in the assay filed under Cavia porcellus [2] is 32%; in the assay listed under Cavia porcellus [5], 20%.
Regarding `CN(C(=O)Cc1ccc(Cl)c(Cl)c1)[C@H](CN1CCCC1)c1cccc(NC(=O)C/N=C(S)/N=C2\C=CC(=C3c4ccc(O)cc4Oc4cc(O)ccc43)C(C(=O)O)=C2)c1`, the half-maximal inhibitory concentration (IC50) worked out at 0.17 nM in assay [1] and 1.2 nM in assay [4]. In addition, the Recovery in the assay listed under Cavia porcellus [2] was 97%; in the assay listed under Mus musculus, 79%; in the assay listed under Cavia porcellus [5] it was 39%. The Ki in assay [3] worked out at 0.31 nM; at Mu-type opioid receptor, 286 nM.
